# In ChEMBL document CHEMBL4038331 (J Med Chem, 2017):
# Active and inactive are the calls of the source. The rule behind the calls is not given here.
# Tests used:
# [1] = Antioxidant activity assessed as DPPH radical scavenging activity measured every minute for 45 mins; type: functional
# Outline: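 DPPH• ethanolic solution diluted to absorbance 0.72 ± 0.02 at 515 nm. Ethanolic test solutions (50–500 μM) were added in triplicate and read at 515 nm. Inhibition was taken against an ethanol blank (100% radical), and IC50 was read from dose–response curves.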
# [2] = Antioxidant activity assessed as ABTS radical scavenging activity measured each minute for 15 mins by spectrophotometric analysis; type: functional
# Outline: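 ABTS•+ generated from 7 mM ABTS plus potassium persulfate, held 16 h dark at room temperature, then diluted in ethanol to absorbance 0.72 ± 0.02. Ethanolic test solutions (10–500 μM) were added to radical solution in triplicate. Inhibition was taken against an ethanol blank (100% radical), and IC50 was read from dose–response curves.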
# [3] = Antioxidant activity assessed as GO radical scavenging activity measured for 30 mins in absence of light; type: functional
# Outline: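 Ethanolic GO• (5 mM stock) diluted to absorbance 1.00 ± 0.02 at 428 nm. Test solutions (5–75 μM in ethanol) were added in triplicate and read at 428 nm at room temperature. Inhibition was taken against an ethanol blank (100% radical).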
# [4] = Redox potential of compound in Ag/AgCl-NaCl containing phosphate buffer at 0.1 mM at pH 7.4 by cyclic voltammetric analysis
# Outline: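 Voltammetry used a glassy carbon working electrode, Pt counter and Ag/AgCl reference. Compound was at 0.1 mM final (10 mM ethanolic stock) in pH 7.4 potassium phosphate electrolyte.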
# [5] = Lipophilicity of compound in Ag/AgCl-NaCl containing PET membrane assessed as tranfer potential at pH 7; type: physicochemical
# Outline: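 Transfer across a liquid–liquid interface on a microporous PET membrane, with 1,6-dichlorohexane organic phase containing BTPPATPBCl. A gelled 2 mM BTPPACl + 2 mM NaCl reference was used, with 10 mM Tris-HCl pH 7.0 aqueous electrolyte.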
# [6] = Iron chelating activity in ammonium acetate buffer assessed as inhibition of [Fe(ferrozine)3]2+ formation at 100 uM at pH 6.7 measured after 10 mins by spectrophotometric analysis
# Outline: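 Ferrozine assay in ammonium acetate buffer pH 6.7. Compound (100 μM) plus ammonium iron(II) sulfate (20 μM) for 10 min, read at 562 nm. Ferrozine was added, incubated 10 min at 37 °C, and re-read at 562 nm. The first reading was subtracted, with a DMSO blank and EDTA = 100%. Three experiments.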
# Liver [7] = test: Drug uptake in rat liver intra-mitochondria at 1 uM in presence of succinate/valinomycin by TPP+-based electrode assay; type: ADME, tissue-based
# Outline: (§1)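 TPP+-selective electrode with rat liver mitochondria (0.5 mg/mL) in 120 mM KCl, 10 mM HEPES pH 7.2, 1 mM EGTA at 37 °C with rotenone 1.5 μM. Five 1 μM additions calibrated the electrode, then succinate 10 mM was added, then valinomycin 0.2 μg/mL. The accumulation ratio assumed a matrix volume of ~0.5 μL/mg with a binding correction.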
# Liver [8] = test: Drug uptake in rat liver extra-mitochondria at 1 uM in presence of succinate/valinomycin by TPP+-based electrode assay; type: ADME, tissue-based; outline: as §1
# Liver [9] = test: Ratio of drug level in rat liver intra-mitochondria to extra-mitochondria at 1 uM in presence of succinate/valinomycin by TPP+-based electrode assay; type: ADME, tissue-based; outline: as §1
# Liver [10] = test: Antioxidant activity in rat liver mitochondria assessed as inhibition of FeSO4/H2O2-induced lipid peroxidation at 5 uM preincubated for 5 mins followed by FeSO4/H2O2 addition for 15 mins by TBARS-based fluorescence assay; type: functional
# Outline: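 Rat liver mitochondria (2 mg protein/mL) in 100 mM KCl, 10 mM Tris-HCl pH 7.6 with glutamate/malate at 37 °C. After 5 min with compound (5 μM), 100 μM FeSO4/500 μM H2O2/5 mM ascorbate was added for 15 min. Butylated hydroxytoluene, perchloric acid and thiobarbituric acid were added, then heated 15 min at 100 °C. Read-out as % of control, three experiments.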
# Liver [11] = test: Induction of basal oxygen consumption under nonphosphorylative conditions in rat liver mitochondria after 5 mins in presence of glutamate/malate; type: functional
# Outline: (§2)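 Glutamate/malate (10/5 mM) or succinate (5 mM) was the substrate, with compound 2.5–10 μM for 5 min (state 2). ADP was added (125 nmol glutamate/malate; 75 nmol succinate), then oligomycin 2 μg/mL, then FCCP 1 μM. RCR and ADP/O were calculated. Seven experiments.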
# Liver [12] = test: Induction of ADP-stimulated respiration in rat liver mitochondria after 5 mins in presence of succinate; type: functional; outline: as §2
# Liver [13] = test: Induction of basal respiration in rat liver mitochondria measured 5 mins after ADP phosphorylation in presence of glutamate/malate; type: functional; outline: as §2
# Liver [14] = test: Increase in oligomycin-inhibited respiration in rat liver mitochondria after 5 mins in presence of glutamate/malate; type: functional; outline: as §2
# Liver [15] = test: Increase in oligomycin-inhibited respiration in rat liver mitochondria after 5 mins in presence of succinate; type: functional; outline: as §2
# Liver [16] = test: Induction of basal respiration in rat liver mitochondria measured 5 mins after ADP phosphorylation in presence of succinate; type: functional; outline: as §2
# Liver [17] = test: Induction of basal oxygen consumption under nonphosphorylative conditions in rat liver mitochondria after 5 mins in presence of succinate; type: functional; outline: as §2
# Liver [18] = test: Induction of ADP-stimulated respiration in rat liver mitochondria after 5 mins in presence of glutamate/malate; type: functional; outline: as §2
# Liver [19] = test: Decrease in oxidative phosphorylation efficiency in rat liver mitochondria assessed as reduction in coupling between ATP systhesis and oxygen consumption after 5 mins in presence of glutamate/malate; type: functional; outline: as §2
# Liver [20] = test: Decrease in oxidative phosphorylation efficiency in rat liver mitochondria assessed as reduction in coupling between ATP systhesis and oxygen consumption after 5 mins in presence of succinate; type: functional; outline: as §2
# Liver [21] = test: Decrease in oxidative phosphorylation efficiency in rat liver mitochondria assessed as reduction in respiratory control ratio after 5 mins in presence of glutamate/malate; type: functional; outline: as §2
# Liver [22] = test: Antioxidant activity in rat liver mitochondria assessed as inhibition of ADP/FeSO4-induced lipid peroxidation at 5 uM preincubated for 5 mins followed by ADP/FeSO4 addition; type: functional
# Outline: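 Rat liver mitochondria (2 mg) in 100 mM KCl, 10 mM Tris-HCl pH 7.6, with glutamate/malate (5/2.5 mM) at 37 °C. After 5 min with compound (5 μM), peroxidation was started with ADP/0.1 mM FeSO4. The lag phase of O2 consumption was measured by Clark electrode and expressed as % of control. Six experiments.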
# Liver [23] = test: Induction of membrane hyperpolarization in rat liver mitochondria assessed as change in repolarization potential at 2.5 uM; type: functional
# Outline: (§3)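 Safranine (5 μM) fluorescence (ex 495/em 586 nm) at 25 °C. Rat liver mitochondria (0.5 mg/2 mL) were in 200 mM sucrose, 1 mM KH2PO4, 10 mM Tris pH 7.4, 10 μM EGTA with glutamate/malate or succinate, after 5 min with 2.5–10 μM. ADP 25 nmol depolarised, then FCCP 1 μM was added. A valinomycin calibration in K+-free medium was used, five experiments.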
# Liver [24] = test: Inhibition of ADP-induced membrane depolarization in succinate energized rat liver mitochondria at 10 uM preincubated for 5 mins followed by ADP addition measured by safranine-based spectrofluorometric analysis; type: functional, tissue-based; outline: as §3
# [25] = Induction of mPTP in energized rat liver mitochondria at 2.5 to 10 uM after 5 mins in presence of succinate by spectrophotometric analysis
# Rattus norvegicus [26] = species on record: Rattus norvegicus; test: Inhibition of mPTP in energized rat liver mitochondria at 2.5 to 10 uM after 5 mins in presence of succinate by spectrophotometric analysis
# Rattus norvegicus [27] = species on record: Rattus norvegicus; test: Inhibition of mPTP in energized rat liver mitochondria at 10 uM after 5 mins in presence of succinate by spectrophotometric analysis
# Outline: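 Ca2+ (15–50 μM, titrated daily) added to trigger mPTP, with cyclosporin A as control. Swelling followed as light scattering at 540 nm with stirring at 37 °C. Reported as Δabsorbance; mean ± SEM, n=3.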
SMILES,IC50 [1],IC50 [2],IC50 [3],Activity [4],Activity [5],Drug uptake (Liver [7]),Drug uptake (Liver [8]),Ratio (Liver [9]),Activity (Liver [11]),Activity (Liver [12]),Activity (Liver [13]),Activity (Liver [14]),Activity (Liver [15]),Activity (Liver [16]),Activity (Liver [17]),Activity (Liver [18]),Activity (Liver [19]),Activity (Liver [20]),Activity (Liver [21]),Activity [25],other results
CS(=O)(=O)[O-].O=C(/C=C/c1ccc(O)c(O)c1)NCCCCCC[P+](c1ccccc1)(c1ccccc1)c1ccccc1,29.5 µM,30.5 µM,4.1 µM,0.164 V,0.396 V,2.5 mM,1.8 µM,2500,Dose-dependent effect,Dose-dependent effect,Dose-dependent effect,Dose-dependent effect,Dose-dependent effect,Dose-dependent effect,Dose-dependent effect,Dose-dependent effect,Dose-dependent effect,Dose-dependent effect,Dose-dependent effect,,inhibition [6]: Active; inhibition (Liver [10]): Active
CS(=O)(=O)[O-].O=C(/C=C/c1cc(O)c(O)c(O)c1)NCCCCCCCCCC[P+](c1ccccc1)(c1ccccc1)c1ccccc1,13.7 µM,7.5 µM,2.5 µM,0.057 V,0.377 V,5 mM,1.4 µM,3500,Dose-dependent effect,Dose-dependent effect,Dose-dependent effect,Dose-dependent effect,Dose-dependent effect,Dose-dependent effect,Dose-dependent effect,Dose-dependent effect,Dose-dependent effect,Dose-dependent effect,Dose-dependent effect,Non-Toxic,inhibition (Liver [22]): Active; inhibition (Liver [10]): Active; Activity (Liver [23]): 25 mV; inhibition (Liver [24]): Active; inhibition (Rattus norvegicus [26]): Active
CS(=O)(=O)[O-].O=C(/C=C/c1cc(O)c(O)c(O)c1)NCCCCCCCC[P+](c1ccccc1)(c1ccccc1)c1ccccc1,14.7 µM,8.7 µM,2.3 µM,0.046 V,0.423 V,4.5 mM,1 µM,3900,Dose-dependent effect,Dose-dependent effect,Dose-dependent effect,Dose-dependent effect,Dose-dependent effect,Dose-dependent effect,Dose-dependent effect,Dose-dependent effect,Dose-dependent effect,Dose-dependent effect,Dose-dependent effect,Non-Toxic,inhibition (Liver [22]): Active; Activity (Liver [23]): 25 mV; inhibition (Rattus norvegicus [26]): Active
O=C(O)CN(CCN(CC(=O)O)CC(=O)O)CC(=O)O,,,,,,,,,,,,,,,,,,,,,inhibition [6]: Active
COC1=C(OC)C(=O)C(CCCCCCCCCC[P+](c2ccccc2)(c2ccccc2)c2ccccc2)=C(C)C1=O.CS(=O)(=O)[O-] [MITOQUINONE MESYLATE],,,,,,,,,,,,,,,,,,,,Non-Toxic,inhibition [6]: inactive; inhibition (Rattus norvegicus [27]): inactive
O=C(O)/C=C/c1ccc(O)c(O)c1 [CAFFEIC ACID],18.1 µM,17.9 µM,3.4 µM,0.168 V,,,,,,,,,,,,,,,,,
CS(=O)(=O)[O-].O=C(/C=C/c1ccc(O)c(O)c1)NCC[P+](c1ccccc1)(c1ccccc1)c1ccccc1,35.4 µM,33.3 µM,4.5 µM,0.166 V,0.572 V,1.5 mM,3.7 µM,600,,Dose-dependent effect,Dose-dependent effect,Dose-dependent effect,Dose-dependent effect,Dose-dependent effect,Dose-dependent effect,Dose-dependent effect,Dose-dependent effect,Dose-dependent effect,Dose-dependent effect,,inhibition (Liver [22]): Active
CS(=O)(=O)[O-].O=C(/C=C/c1ccc(O)c(O)c1)NCCCCCCCC[P+](c1ccccc1)(c1ccccc1)c1ccccc1,28 µM,27.9 µM,2.8 µM,0.17 V,0.345 V,5.7 mM,1.2 µM,5100,Dose-dependent effect,Dose-dependent effect,Dose-dependent effect,Dose-dependent effect,Dose-dependent effect,Dose-dependent effect,Dose-dependent effect,Dose-dependent effect,Dose-dependent effect,Dose-dependent effect,Dose-dependent effect,Non-Toxic,Activity (Liver [23]): 10 mV; inhibition (Rattus norvegicus [26]): Active
